TRPC6 inh – mouse TRPC6 channel inhibitors, primary screen, cell-based, HEK293, membrane potential dye. Short transient receptor potential channel 6 (Mus musculus), Q61143. ACh-evoked depolarization; active compounds read low. actives 1.1% (n = 310,000). B-score at 10 µM;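 active = B-score under library mean minus 3 SD, initial fluorescence not abnormally high, positive integrated signal ratio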;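 note: B-score derived from integrated fluorescence ratio over the kinetic read; more negative B-score means stronger inhibition of depolarization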
TRPC4 act – activators of mouse TRPC4 channel, primary screen, Fluo4 calcium, HEK293 TRPC4beta/mu-opioid cells | Fluo4 calcium fluorescence; active compounds read high | B-score at 10 µM | actives 0.49% (n = 310,000) | Short transient receptor potential channel 4 (Mus musculus), Q9QUQ5;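 active = B-score above 5 SD of library B-scores, and initial fluorescence ratio not above library mean plus 5 SD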;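 note: positive B-score marks a calcium rise read as TRPC4 activation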
Target sequence (Q9QUQ5 whole entry, looked up): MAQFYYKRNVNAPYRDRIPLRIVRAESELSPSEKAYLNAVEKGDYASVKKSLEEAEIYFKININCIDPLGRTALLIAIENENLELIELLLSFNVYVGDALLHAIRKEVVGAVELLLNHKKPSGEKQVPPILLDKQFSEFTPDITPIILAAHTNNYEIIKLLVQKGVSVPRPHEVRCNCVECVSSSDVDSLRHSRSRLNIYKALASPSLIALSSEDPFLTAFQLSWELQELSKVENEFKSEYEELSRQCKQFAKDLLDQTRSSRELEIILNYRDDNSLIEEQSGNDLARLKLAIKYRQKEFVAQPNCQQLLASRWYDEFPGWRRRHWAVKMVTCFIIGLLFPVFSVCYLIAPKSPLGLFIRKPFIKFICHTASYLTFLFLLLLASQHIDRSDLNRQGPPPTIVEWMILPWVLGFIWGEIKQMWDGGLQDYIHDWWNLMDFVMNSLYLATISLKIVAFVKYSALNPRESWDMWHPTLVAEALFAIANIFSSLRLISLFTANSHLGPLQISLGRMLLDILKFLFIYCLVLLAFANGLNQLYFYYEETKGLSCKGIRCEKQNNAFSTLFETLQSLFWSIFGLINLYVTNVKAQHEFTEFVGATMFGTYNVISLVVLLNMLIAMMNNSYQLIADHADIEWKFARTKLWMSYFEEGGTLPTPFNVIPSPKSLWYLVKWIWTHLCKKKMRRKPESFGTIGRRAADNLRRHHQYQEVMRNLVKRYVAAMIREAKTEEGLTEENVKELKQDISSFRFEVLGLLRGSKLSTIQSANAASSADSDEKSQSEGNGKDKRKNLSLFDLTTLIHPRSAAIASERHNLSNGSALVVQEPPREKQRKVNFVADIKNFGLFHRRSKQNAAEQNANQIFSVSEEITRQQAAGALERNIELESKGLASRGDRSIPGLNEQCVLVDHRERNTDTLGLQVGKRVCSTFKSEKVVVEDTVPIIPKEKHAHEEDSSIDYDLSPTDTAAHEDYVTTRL
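system = HEK293 cells stably co-expressing mouse TRPC4beta and mu-opioid receptor | schedule = Fluo4 dye loading 45 min at room temperature, 110 s recording | measure = B-scored integrated calcium fluorescence ratio | signal = Fluo4 calcium-sensitive dye fluorescence, kinetic, 1 Hz baseline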
TRPC4 PAM – positive allosteric modulators of TRPC4, primary screen, cell-based, mouse TRPC4beta, HEK293 mu-opioid, Fluo-4 calcium | actives 0.42% (n = 310,000) | Short transient receptor potential channel 4 (Mus musculus), Q9QUQ5 | AID 2227, 2009 | DAMGO EC20, Fluo-4 Ca2+ flux; active compounds read high | B-score at 10 µM;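 active = B-score of calcium response area above 5 SD of library B-scores, with initial fluorescence ratio within 5 SD of library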;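 note: B-score of integrated fluorescence ratio over time as area under calcium response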
TRPC4 inh – inhibitors of mouse TRPC4 channel, primary screen, Fluo4 calcium, HEK293 TRPC4beta/mu-opioid cells; DAMGO-evoked Fluo4 calcium flux; active compounds read low; B-score at 10 µM; Short transient receptor potential channel 4 (Mus musculus), Q9QUQ5; actives 0.39% (n = 300,000);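 active = B-score over 3 SD under the library average, no early fluorescence shift, positive overall ratio signal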
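Assay system: HEK293 cells with stable TRPC4beta plus mu-opioid receptor expression. Dosing: single dose. Measured by: Fluo4 Ca2+ flux fluorescence. Also added: DAMGO in two steps, submaximal then maximal. Read-out: B score from integrated Fluo4 fluorescence ratio.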
TRPC6 act – mouse TRPC6 channel activators, primary screen, cell-based, HEK293, membrane potential dye; AID 2550, 2010; B-score at 10 µM; HEK293-TRPC6 membrane potential dye fluorescence; active compounds read high; actives 0.13% (n = 310,000); Short transient receptor potential channel 6 (Mus musculus), Q61143;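 active = B-score of the integrated fluorescence ratio above library mean plus 3 SD, and starting fluorescence ratio within library mean plus 5 SD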;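 note: higher score means more depolarization so channel activation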
DSG3 Ab inh – inhibitors of pemphigus antibody binding to DSG3, primary screen, biochemical, bead-based, flow cytometry, scFv-GFP. Desmoglein-3 (Homo sapiens), P32926. actives 0.48% (n = 310,000). binding (percent of control), % at 10 µM. DSG3-coupled beads, scFv-anti-DSG3-GFP binding; active compounds read low;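 active = binding more than 3 SD below its plate's average and above zero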;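 note: hits lower antibody fragment binding to DSG3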
An asterisk follows results filed as active. Rows were chosen to be rich in hits. Some 2.5% of all compounds tested hit in one or more screens of this group.

What do the screens show for `O=C(Nc1cccc(C(=O)N2CCCCC2)c1)c1ccccc1Br`?
TRPC6 inh: inactive; TRPC4 act: inactive; TRPC4 PAM: inactive; TRPC4 inh: inactive; TRPC6 act: inactive; DSG3 Ab inh: 108.3

Results for COc1ccc(C(=O)NC(=S)Nc2ccc(N3CCCC3)cc2)cc1 ?
TRPC6 inh: inactive; TRPC4 act: inactive; TRPC4 PAM: inactive; TRPC4 inh: inactive; TRPC6 act: inactive; DSG3 Ab inh: 18.9*

Results for COC(=O)c1cn(-c2ccccc2)nc1-c1ccc(OC)cc1 ?
TRPC6 inh: inactive; TRPC4 act: inactive; TRPC4 PAM: inactive; TRPC4 inh: inactive; TRPC6 act: inactive; DSG3 Ab inh: 91.0

Results for CCCN(CCC)CCNC(=O)c1cc2c(=O)n(C)c3ccccc3c2n1C ?
TRPC6 inh: inactive; TRPC4 act: inactive; TRPC4 PAM: 13*; TRPC4 inh: inactive; TRPC6 act: inactive; DSG3 Ab inh: 109.6

How did COc1ccc(-n2c(O)c(/C=N/NS(=O)(=O)c3cc(C)ccc3C)c3ccccc3c2=O)cc1OC do in these assays?
TRPC6 inh: inactive; TRPC4 act: inactive; TRPC4 PAM: inactive; TRPC4 inh: inactive; TRPC6 act: inactive; DSG3 Ab inh: 134.0

How did CCCCCC(=O)NNC(=S)NC(=O)c1ccccc1[N+](=O)[O-] do in these assays?
TRPC6 inh: inactive; TRPC4 act: inactive; TRPC4 PAM: inactive; TRPC4 inh: inactive; TRPC6 act: inactive; DSG3 Ab inh: 128.6

What do the screens show for `Cc1sc(NC(=O)CSc2nnc3scc(-c4ccccc4)n23)c(C#N)c1C`?
TRPC6 inh: inactive; TRPC4 act: inactive; TRPC4 PAM: inactive; TRPC4 inh: inactive; TRPC6 act: inactive; DSG3 Ab inh: 84.2*

How did COc1ccc(N2CCN(C(=O)CN3C(=O)NC(C)(C4CC4)C3=O)CC2)cc1 (configuration not stated) do in these assays?
DSG3 Ab inh: 104.9

How did COc1ccc(NC(C)=O)cc1NC(=O)c1ccc(C#N)cc1 do in these assays?
TRPC6 inh: inactive; TRPC4 act: inactive; TRPC4 PAM: inactive; TRPC4 inh: inactive; TRPC6 act: inactive; DSG3 Ab inh: 104.3

Results for COc1ccc(CNc2ccc3c(c2)nc(C)n3C)cc1 ?
DSG3 Ab inh: 104.1

What do the screens show for `CCCN(CCC)CCN1C(=O)C2C(C(=O)Nc3ccc(C)cc3)C3C=CC2(O3)C1C(=O)NC1CCCCC1` (configuration not stated)?
TRPC6 inh: inactive; TRPC4 act: inactive; TRPC4 PAM: inactive; TRPC4 inh: inactive; TRPC6 act: inactive; DSG3 Ab inh: 117.6

Results for CC(=O)c1c(C)[nH]c(C(=O)NCc2ccc(Cl)cc2)c1C ?
DSG3 Ab inh: 86.8*

What do the screens show for `CC(=O)c1ccc(C(=O)N2CCC(CO)(Cc3cccc(C(F)(F)F)c3)CC2)cc1`?
TRPC6 inh: inactive; TRPC4 act: inactive; TRPC4 PAM: inactive; TRPC4 inh: inactive; TRPC6 act: inactive; DSG3 Ab inh: 103.2

Results for O=C(CN1CCc2ccccc21)Nc1ccc2c(c1)OCO2 ?
TRPC6 inh: inactive; TRPC4 act: inactive; TRPC4 PAM: inactive; TRPC4 inh: inactive; TRPC6 act: inactive; DSG3 Ab inh: 72.3*

What do the screens show for `Cc1cc2c(SCC(=O)NC3CCCC3)ncnc2s1`?
TRPC6 inh: inactive; TRPC4 act: inactive; TRPC4 PAM: inactive; TRPC4 inh: inactive; TRPC6 act: inactive; DSG3 Ab inh: 105.4

How did CCCCCc1cc(=O)oc2c(C(CCN3CCCC(C)C3)c3ccc(N(C)C)cc3)c(OC)cc(OC)c12 (configuration not stated) do in these assays?
TRPC6 inh: inactive; TRPC4 act: inactive; TRPC4 PAM: inactive; TRPC4 inh: inactive; TRPC6 act: inactive; DSG3 Ab inh: 108.8

How did Cc1cccc2cc(CN(CCCN(C)C)C(=S)NCCc3ccccc3)c(=O)[nH]c12 do in these assays?
TRPC6 inh: inactive; TRPC4 act: inactive; TRPC4 PAM: inactive; TRPC4 inh: -6*; TRPC6 act: inactive; DSG3 Ab inh: 97.3

What do the screens show for `CCc1nnc(NC(=O)c2nc3nc(C)cc(C)n3n2)s1`?
TRPC6 inh: -5.51*; TRPC4 act: inactive; TRPC4 PAM: inactive; TRPC4 inh: inactive; TRPC6 act: inactive; DSG3 Ab inh: 95.7

Results for C/C(=N\Nc1ccccn1)c1ccc2c(c1)OCO2 ?
TRPC6 inh: inactive; TRPC4 act: inactive; TRPC4 PAM: inactive; TRPC4 inh: inactive; TRPC6 act: inactive; DSG3 Ab inh: 100.1

How did CNC(=O)COc1coc(CN2CCN(c3cccc(Cl)c3)CC2)cc1=O do in these assays?
TRPC6 inh: inactive; TRPC4 act: inactive; TRPC4 PAM: inactive; TRPC4 inh: inactive; TRPC6 act: inactive; DSG3 Ab inh: 95.9

Results for CC1(C(=O)N2CCC(CO)(Cc3cccc(C(F)(F)F)c3)CC2)CC1 ?
TRPC6 inh: inactive; TRPC4 act: inactive; TRPC4 PAM: inactive; TRPC4 inh: inactive; TRPC6 act: inactive; DSG3 Ab inh: 97.5*

What do the screens show for `Cc1ccc(C2(CCNC(C)c3cccs3)CCOC(C(C)C)C2)cc1` (configuration not stated)?
TRPC6 inh: inactive; TRPC4 act: 44*; TRPC4 PAM: inactive; TRPC4 inh: inactive; TRPC6 act: inactive; DSG3 Ab inh: 114.8

Results for Cc1ccccc1-n1c(=O)c2c(n3cnnc13)-c1ccccc1CC21CCCCC1 ?
TRPC6 inh: inactive; TRPC4 act: inactive; TRPC4 PAM: 16*; TRPC4 inh: inactive; TRPC6 act: inactive

What do the screens show for `CC(NCCS(=O)(=O)c1ccc(Cl)cc1)c1cccc(Cl)c1` (configuration not stated)?
TRPC6 inh: inactive; TRPC4 act: inactive; TRPC4 PAM: inactive; TRPC4 inh: inactive; TRPC6 act: inactive; DSG3 Ab inh: 99.2

What do the screens show for `O=C(C1CCN(S(=O)(=O)c2cccnc2)CC1)N1CCN(c2ccc(Cl)cc2)CC1`?
TRPC6 inh: inactive; TRPC4 act: 63*; TRPC4 PAM: inactive; TRPC4 inh: -6*; TRPC6 act: inactive; DSG3 Ab inh: 102.7

Screens (PubChem BioAssay)
